Experimental data published in ChEMBL document CHEMBL4011649 (J Med Chem, 2017).
Active and inactive are the calls of the source. The rule behind the calls is not given here.

Assays:
[1] = molecular target: T1, 5-hydroxytryptamine receptor 2B (Homo sapiens, UniProt P41595); test: Agonist activity at human 5-HT2B receptor expressed in Flp-IN HEK293 cells assessed as induction of calcium flux up to 10 uM measured every second for 5 mins by Fluo-4 dye based FLIPR assay; assay type: cell-based; details: hek293, 5 min
[2] = molecular target: T2, 5-hydroxytryptamine receptor 2C (Homo sapiens, UniProt P28335); test: Agonist activity at human 5-HT2C-INI receptor isoform expressed in Flp-IN HEK293 cells assessed as induction of Gq-mediated calcium flux measured every second for 5 mins by Fluo-4 dye based FLIPR assay; assay type: functional, cell-based
T2 sequence (P28335 whole entry): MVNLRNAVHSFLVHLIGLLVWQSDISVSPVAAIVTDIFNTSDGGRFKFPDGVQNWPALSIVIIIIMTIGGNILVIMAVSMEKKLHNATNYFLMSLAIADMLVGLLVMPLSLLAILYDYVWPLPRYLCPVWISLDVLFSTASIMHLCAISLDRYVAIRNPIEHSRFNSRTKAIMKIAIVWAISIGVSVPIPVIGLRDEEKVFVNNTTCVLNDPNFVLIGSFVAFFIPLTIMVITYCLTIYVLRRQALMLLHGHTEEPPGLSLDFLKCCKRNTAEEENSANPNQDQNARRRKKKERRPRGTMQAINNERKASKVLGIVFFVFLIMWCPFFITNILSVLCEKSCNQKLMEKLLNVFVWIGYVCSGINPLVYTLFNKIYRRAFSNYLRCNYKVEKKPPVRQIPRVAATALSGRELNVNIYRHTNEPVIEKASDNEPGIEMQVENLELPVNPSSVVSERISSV

[3] = molecular target: T3, 5-hydroxytryptamine receptor 2C (Homo sapiens) (UniProt P28335); test: Agonist activity at human 5-HT2C-INI receptor isoform expressed in Flp-IN HEK293 cells assessed as induction of Gq-mediated calcium flux measured every second for 5 mins by Fluo-4 dye based FLIPR assay relative to serotonin; assay type: functional, cell-based
T3 sequence (whole entry): T2 sequence (P28335 whole entry)

[4] = molecular target: T4, 5-hydroxytryptamine receptor 2A (Homo sapiens, UniProt P28223); test: Agonist activity at human 5-HT2A receptor expressed in Flp-IN HEK293 cells assessed as induction of calcium flux measured every second for 5 mins by Fluo-4 dye based FLIPR assay; assay type: cell-based
5-HT2A receptor = 5-HT2A receptor (Homo sapiens, UniProt P28223); test: Agonist activity at human 5-HT2A receptor expressed in Flp-IN HEK293 cells assessed as induction of calcium flux measured every second for 5 mins by Fluo-4 dye based FLIPR assay relative to serotonin; assay type: cell-based; details: Flp-IN HEK293 cells expressing human 5-HT2A receptor
[5] = molecular target: T1, 5-hydroxytryptamine receptor 2B; test: Agonist activity at human 5-HT2B receptor expressed in Flp-IN HEK293 cells assessed as induction of calcium flux measured every second for 5 mins by Fluo-4 dye based FLIPR assay; assay type: cell-based
5-HT2B receptor = 5-HT2B receptor (Homo sapiens, UniProt P41595); test: Agonist activity at human 5-HT2B receptor expressed in Flp-IN HEK293 cells assessed as induction of calcium flux measured every second for 5 mins by Fluo-4 dye based FLIPR assay relative to serotonin; assay type: cell-based; details: Flp-IN HEK293 cells expressing human 5-HT2B receptor
[6] = molecular target: T3, 5-hydroxytryptamine receptor 2C (Homo sapiens); test: Agonist activity at human 5-HT2C-INI receptor isoform expressed in Flp-IN HEK293 cells assessed as induction of Gq-mediated calcium flux up to 10 uM measured every second for 5 mins by Fluo-4 dye based FLIPR assay; assay type: functional, cell-based
[7] = molecular target: T4, 5-hydroxytryptamine receptor 2A; test: Agonist activity at human 5-HT2A receptor expressed in Flp-IN HEK293 cells assessed as induction of calcium flux up to 10 uM measured every second for 5 mins by Fluo-4 dye based FLIPR assay; assay type: cell-based; details: hek293, 5 min
[8] = molecular target: T3, 5-hydroxytryptamine receptor 2C (Homo sapiens); test: Agonist activity at tTA containing TEV cleavage site-fused 5-HT2C-INI receptor isoform (unknown origin) expressed in TEV-fused beta-arrestin2 expressing HEK cells assessed as induction of beta-arrestin2 recruitment up to 10 uM after 20 hrs by Tango assay; assay type: cell-based
Procedure, shortened: (§1)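 HTLA cells (HEK cells with TEV-fused β-arrestin-2 and tTA-driven luciferase) transfected with tTA-fused 5-HT2C-INI receptor carrying a TEV site. Luminescence read after 20 min lysis at room temperature. Normalized to % 5-HT and fitted sigmoidally. NA means no activity up to 10 μM. Mean of n = 3.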

[9] = molecular target: T3, 5-hydroxytryptamine receptor 2C (Homo sapiens); test: Ratio of Emax to EC50 for human 5-HT2C-INI receptor isoform expressed in Flp-IN HEK293 cells; assay type: cell-based
[10] = molecular target: T3, 5-hydroxytryptamine receptor 2C (Homo sapiens); test: Ratio of Emax to EC50 for tTA containing TEV cleavage site-fused 5-HT2C-INI receptor isoform (unknown origin) expressed in TEV-fused beta-arrestin2 expressing HEK cells assessed as induction of beta-arrestin2 recruitment activity; assay type: cell-based
[11] = molecular target: T3, 5-hydroxytryptamine receptor 2C (Homo sapiens); test: Agonist activity at tTA containing TEV cleavage site-fused 5-HT2C-INI receptor isoform (unknown origin) expressed in TEV-fused beta-arrestin2 expressing HEK cells assessed as induction of beta-arrestin2 recruitment after 20 hrs by Tango assay relative to serotonin; assay type: cell-based; procedure, shortened: as §1
[12] = molecular target: T2, 5-hydroxytryptamine receptor 2C; test: Agonist activity at tTA containing TEV cleavage site-fused 5-HT2C-INI receptor isoform (unknown origin) expressed in TEV-fused beta-arrestin2 expressing HEK cells assessed as induction of beta-arrestin2 recruitment after 20 hrs by Tango assay; assay type: cell-based
Homo sapiens = organism: Homo sapiens; test: Selectivity ratio of EC50 for human 5HT2B receptor to EC50 for human 5HT2C-INI receptor

Sequence of 5-HT2A receptor (P28223 whole entry): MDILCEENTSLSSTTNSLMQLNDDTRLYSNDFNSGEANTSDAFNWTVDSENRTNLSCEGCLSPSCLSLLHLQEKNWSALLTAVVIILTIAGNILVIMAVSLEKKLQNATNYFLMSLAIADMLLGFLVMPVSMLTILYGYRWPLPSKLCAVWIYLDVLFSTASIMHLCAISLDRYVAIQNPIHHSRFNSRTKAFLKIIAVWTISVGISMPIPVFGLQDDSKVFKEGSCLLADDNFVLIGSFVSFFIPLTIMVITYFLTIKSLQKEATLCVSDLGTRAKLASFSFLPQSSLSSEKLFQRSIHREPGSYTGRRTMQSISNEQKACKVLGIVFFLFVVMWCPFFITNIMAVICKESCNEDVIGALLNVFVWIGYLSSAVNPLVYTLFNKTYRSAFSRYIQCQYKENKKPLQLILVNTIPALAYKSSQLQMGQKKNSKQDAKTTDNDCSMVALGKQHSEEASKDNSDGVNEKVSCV
T4 sequence (P28223 whole entry): as above
Sequence of 5-HT2B receptor (P41595 whole entry, canonical isoform): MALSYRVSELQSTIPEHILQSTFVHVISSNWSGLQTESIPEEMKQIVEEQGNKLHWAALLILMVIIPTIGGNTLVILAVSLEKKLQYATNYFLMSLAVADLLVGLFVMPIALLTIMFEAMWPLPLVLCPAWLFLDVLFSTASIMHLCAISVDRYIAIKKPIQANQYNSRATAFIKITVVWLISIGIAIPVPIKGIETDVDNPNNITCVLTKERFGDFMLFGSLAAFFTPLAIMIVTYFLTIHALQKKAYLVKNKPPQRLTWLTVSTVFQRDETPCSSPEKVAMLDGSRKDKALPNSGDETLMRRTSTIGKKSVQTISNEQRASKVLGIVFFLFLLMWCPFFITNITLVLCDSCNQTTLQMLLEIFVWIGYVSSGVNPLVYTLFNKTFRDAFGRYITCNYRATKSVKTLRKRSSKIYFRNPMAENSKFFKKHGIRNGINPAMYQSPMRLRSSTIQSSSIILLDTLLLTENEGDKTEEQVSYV
T1 sequence (P41595 whole entry, canonical isoform): as above

SMILES	Activity [1]	EC50 ([2]; read-out: EC50) [nM]	Emax [3] [%]	EC50 [4] [nM]	Emax at 5 min (5-HT2A receptor) [%]	Emax at 5 min (5-HT2B receptor) [%]	further results
C=CCOc1ccc(F)cc1[C@H]1C[C@@H]1CNC.Cl	Not Active	13	15	284	19	–	–
COc1ccc(F)cc1C1CC1CNCc1cccc2cccnc12 (racemic)	–	530	84	460	69	73	EC50 [5]: 87 nM
COc1ccc(CNC[C@@H]2C[C@H]2c2cc(F)ccc2OC)cc1.Cl	Not Active	–	–	–	–	–	Activity [6]: inactive; Activity [7]: Not Active
COc1ccc(F)cc1[C@H]1C[C@@H]1CNCc1ccccc1F.Cl	Not Active	502	78	1880	63	–	–
COc1ccc(F)cc1[C@H]1C[C@@H]1CNCc1cccs1.Cl	Not Active	120	60	438	34	–	Activity [8]: inactive; log(ratio) [9]: 6.7
COc1ccc(F)cc1C1CC1CNCc1ccccc1C(N)=O (racemic)	–	409	31	1310	67	82	EC50 [5]: 335 nM
CNC[C@H]1C[C@@H]1c1cc(F)ccc1OCCF.Cl	Not Active	–	–	–	–	–	Activity [6]: inactive; Activity [7]: Not Active
COc1ccc(F)cc1[C@@H]1C[C@H]1CNCc1ccccc1Cl.Cl	Not Active	1860	72	2990	–	–	–
COc1ccc(F)cc1C1CC1CNCC1CCCCC1.Cl (racemic)	Not Active	95	15	–	–	–	Activity [7]: Not Active
COc1ccc(F)cc1[C@@H]1C[C@H]1CNCc1ccccc1F.Cl	Not Active	1640	90	1880	78	–	–
C=CCOc1ccc(F)cc1[C@H]1C[C@@H]1CNCc1ccccc1OC	–	9.2	97	28	80	28	EC50 ([2]; read-out: pEC50 (converted)): 8.91 nM; log(ratio) [10]: 7.39; EC50 [5]: 113 nM; Emax [11]: 56%; EC50 [12]: 22.7 nM; log(ratio) [9]: 8.02
COc1ccc(F)cc1C1CC1CNCc1cccc2cc[nH]c12.Cl (racemic)	Not Active	–	–	–	–	–	Activity [6]: inactive; Activity [7]: Not Active
COc1ccc(F)cc1C1CC1CNC1(c2ccccc2OC)CC1.Cl (racemic)	Not Active	874	77	655	102	–	–
COc1cccc(CNC[C@@H]2C[C@H]2c2cc(F)ccc2OC)c1.Cl	Not Active	2600	85	6840	97	–	–
CNC[C@H]1C[C@@H]1c1cc(F)ccc1OC	–	23	71	271	79	54	Activity [8]: inactive; EC50 [5]: 89 nM; log(ratio) [9]: 7.49
COc1ccc(F)cc1C1CC1CNCC1CC1.Cl (racemic)	Not Active	–	–	4260	43	–	Activity [6]: inactive
COc1cccc(CNC[C@H]2C[C@@H]2c2cc(F)ccc2OC)c1.Cl	Not Active	231	83	3700	70	–	–

SMILES	Activity [1]	EC50 ([2]; read-out: EC50) [nM]	Emax [3] [%]	EC50 [4] [nM]	Emax at 5 min (5-HT2A receptor) [%]	Emax at 5 min (5-HT2B receptor) [%]	further results
COc1ccc(F)cc1C1CC1CNCc1sccc1OC.Cl (racemic)	Not Active	121	66	148	102	–	–
COc1ccccc1CNC[C@H]1C[C@@H]1c1cc(F)ccc1OCCF	–	–	93	–	78	22	Emax [11]: 54%
COc1ccc(F)cc1[C@@H]1C[C@H]1CNCc1cccs1.Cl	Not Active	308	81	674	59	–	–
COc1ccc(F)cc1C1CC1CNCc1cccnc1OC (racemic)	–	433	65	1290	66	32	EC50 [5]: 274 nM
COc1ccc(F)cc1C1CC1CNCc1ccccc1C#N (racemic)	–	245	30	721	63	82	EC50 [5]: 238 nM
COc1ccc(F)cc1C1CC1CNC1CC1 (racemic)	–	399	70	1090	69	14	EC50 [5]: 641 nM
COc1ccc(F)cc1C1CC1CNCc1ccsc1OC.Cl (racemic)	Not Active	556	65	463	100	–	–
COc1ccc(F)cc1C1CC1CNCc1cccc2ccsc12 (racemic)	–	777	94	2220	70	79	EC50 [5]: 807 nM
COc1ccc(F)cc1C1CC1CNCc1ccccc1O.Cl (racemic)	Not Active	304	63	77	76	–	–
COc1ccc(F)cc1C1CC1CNCc1ccccc1OCCF (racemic)	–	28	16	398	80	11	EC50 [5]: 56 nM; Ratio EC50 (Homo sapiens): 2
COc1ccccc1CN(C)CC1CC1c1cc(F)ccc1OC.Cl (racemic)	Not Active	670	49	2540	24	–	–
COc1ccccc1CNC[C@@H]1C[C@H]1c1cc(F)ccc1OC	–	–	104	–	94	72	EC50 [5]: 570 nM
COc1cscc1CNCC1CC1c1cc(F)ccc1OC.Cl (racemic)	Not Active	228	65	145	89	–	–
COc1ccccc1CCNCC1CC1c1cc(F)ccc1OC (racemic)	–	–	–	307	59	–	–
COc1ccccc1C(C)NCC1CC1c1cc(F)ccc1OC.Cl (racemic)	Not Active	2550	81	238	106	–	–
COc1ccc(F)cc1[C@H]1C[C@@H]1CNCc1ccccc1Cl.Cl	Not Active	529	94	3530	64	–	–
COc1ccc(CNC[C@H]2C[C@@H]2c2cc(F)ccc2OC)cc1.Cl	Not Active	1200	71	–	–	–	Activity [7]: Not Active
